Activity calls are given as the source filed them. No cut-off for these calls is given here.
Columns and labels:
[1] = molecular target: T1, Sodium-dependent dopamine transporter (Homo sapiens, UniProt Q01959); assay: Displacement of [125I]RTI-55 from human DAT expressing HEK293 cells; format: cell-based
[2] = molecular target: T2, Sodium-dependent serotonin transporter (Homo sapiens, UniProt P31645); assay: Displacement of [125I]RTI-55 from human SERT expressing HEK293 cells; format: cell-based
T2 sequence (P31645 whole entry): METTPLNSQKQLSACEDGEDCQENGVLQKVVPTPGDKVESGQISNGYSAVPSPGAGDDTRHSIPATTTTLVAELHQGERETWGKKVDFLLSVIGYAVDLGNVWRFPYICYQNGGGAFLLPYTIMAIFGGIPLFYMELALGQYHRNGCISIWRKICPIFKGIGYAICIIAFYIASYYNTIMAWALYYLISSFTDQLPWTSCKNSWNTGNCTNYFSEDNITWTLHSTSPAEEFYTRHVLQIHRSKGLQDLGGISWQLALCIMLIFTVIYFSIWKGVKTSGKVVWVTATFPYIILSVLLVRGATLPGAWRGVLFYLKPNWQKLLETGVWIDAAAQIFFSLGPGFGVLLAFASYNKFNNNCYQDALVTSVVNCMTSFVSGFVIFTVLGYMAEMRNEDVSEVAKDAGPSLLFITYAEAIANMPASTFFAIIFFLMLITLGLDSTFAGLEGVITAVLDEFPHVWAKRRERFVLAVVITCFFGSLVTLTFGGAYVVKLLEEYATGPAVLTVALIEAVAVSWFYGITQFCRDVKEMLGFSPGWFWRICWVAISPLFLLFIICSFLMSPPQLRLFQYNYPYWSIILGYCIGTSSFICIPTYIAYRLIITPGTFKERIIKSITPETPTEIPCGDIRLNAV
Method in brief: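 Membranes from HEK293 cells stably expressing human DAT or SERT (lysed in hypotonic HEPES/EDTA, pelleted, resuspended in 0.32 M sucrose) preincubated with drug 10 min at rt, then [125I]RTI-55 added; 90 min rt in dark; filtration, scintillation counting. Krebs-HEPES buffer pH 7.4. Nonspecific: 5 µM mazindol (DAT) or 5 µM imipramine (SERT). Duplicate points, ≥3 experiments.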

[3] = molecular target: T1, Sodium-dependent dopamine transporter; assay: Inhibition of [3H]DA uptake at human DAT expressing HEK293 cells; format: cell-based
Method in brief: (§1)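 Intact HEK293 cells stably expressing human SERT or DAT, scraped and triturated, preincubated with drug 10 min at 25 °C in Krebs-HEPES pH 7.4; [3H]5-HT or [3H]DA (20 nM final) added for 10 min; filtration, scintillation counting. Nonspecific: 5 µM imipramine (SERT) or 5 µM mazindol (DAT). Triplicate points, ≥3 experiments.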

[4] = molecular target: T2, Sodium-dependent serotonin transporter; assay: Inhibition of [3H]5-HT uptake into human SERT expressing HEK293 cells; format: cell-based; method in brief: as §1
[5] = molecular target: T3, Sodium-dependent noradrenaline transporter (Homo sapiens, UniProt P23975); assay: Displacement of [125I]RTI-55 from human NET expressing HEK293 cells; format: cell-based
T3 sequence (P23975 whole entry): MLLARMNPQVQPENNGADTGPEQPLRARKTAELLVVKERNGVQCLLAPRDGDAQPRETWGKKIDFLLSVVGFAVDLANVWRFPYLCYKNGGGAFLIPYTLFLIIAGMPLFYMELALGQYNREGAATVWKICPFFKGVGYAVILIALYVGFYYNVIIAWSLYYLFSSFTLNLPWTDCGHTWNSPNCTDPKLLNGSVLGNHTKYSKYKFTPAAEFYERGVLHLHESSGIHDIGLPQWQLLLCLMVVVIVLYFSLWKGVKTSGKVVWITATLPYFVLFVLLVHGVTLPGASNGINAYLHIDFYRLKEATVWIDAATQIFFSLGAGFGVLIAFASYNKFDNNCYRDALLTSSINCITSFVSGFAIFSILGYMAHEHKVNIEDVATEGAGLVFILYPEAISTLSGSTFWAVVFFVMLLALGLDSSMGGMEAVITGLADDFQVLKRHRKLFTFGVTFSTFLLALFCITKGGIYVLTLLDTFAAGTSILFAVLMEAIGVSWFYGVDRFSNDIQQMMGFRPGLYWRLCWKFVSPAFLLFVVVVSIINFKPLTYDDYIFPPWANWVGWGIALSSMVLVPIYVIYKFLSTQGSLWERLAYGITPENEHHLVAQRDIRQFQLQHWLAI

[6] = molecular target: T3, Sodium-dependent noradrenaline transporter; assay: Inhibition of [3H]NE uptake into human NET expressing HEK293 cells; format: cell-based
Mus musculus = assay: Effect on locomotor activity in Swiss-Webster mouse at 30 mg/kg; format: functional, organism-based; parameters: dose 30 mg/kg
Method in brief: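 Nonhabituated male Swiss-Webster mice (Hsd:ND4, 2-3 months), groups of eight, dosed ip (vehicle deionized water) immediately before testing; horizontal photobeam interruptions counted per 10 min over 8 h, one mouse per chamber, starting 2 h after lights on; compared with vehicle, p < 0.05.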

T1 sequence (Q01959 whole entry): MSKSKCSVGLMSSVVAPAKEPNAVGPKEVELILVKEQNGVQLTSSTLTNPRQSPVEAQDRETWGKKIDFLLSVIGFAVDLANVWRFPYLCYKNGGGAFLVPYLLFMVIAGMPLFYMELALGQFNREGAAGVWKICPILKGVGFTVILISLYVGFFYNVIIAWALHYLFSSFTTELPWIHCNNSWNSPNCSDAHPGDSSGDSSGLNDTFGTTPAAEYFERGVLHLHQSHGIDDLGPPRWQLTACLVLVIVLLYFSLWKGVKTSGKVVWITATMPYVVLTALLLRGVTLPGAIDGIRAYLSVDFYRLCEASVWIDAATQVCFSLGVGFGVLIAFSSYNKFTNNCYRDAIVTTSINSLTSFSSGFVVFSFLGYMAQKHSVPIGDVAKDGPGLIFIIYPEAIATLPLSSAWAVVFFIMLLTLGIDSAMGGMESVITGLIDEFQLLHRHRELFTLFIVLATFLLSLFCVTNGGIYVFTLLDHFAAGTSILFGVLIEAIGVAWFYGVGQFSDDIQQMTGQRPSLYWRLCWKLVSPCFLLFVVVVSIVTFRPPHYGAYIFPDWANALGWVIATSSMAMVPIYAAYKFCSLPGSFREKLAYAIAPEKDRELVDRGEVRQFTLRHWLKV

Row | SMILES | Ki [1] [µM] | Ki [2] [µM] | IC50 [3] [µM] | IC50 [4] [µM] | Ki [5] [µM] | IC50 [6] [µM] | Activity (Mus musculus)
1 | COc1cccc(C(CC(C)C)C2CCCCN2)c1 (stereo in doubt; form 1) | 0.022 | 4.2 | 0.035 | 2.7 | 3.8 | 0.33 | –
2 | CCCC(c1ccc(Cl)c(Cl)c1)C1CCCCN1 (stereo in doubt; form 1) | 0.00097 | 1.8 | 0.0045 | 0.56 | 0.0039 | 0.0081 | –
3 | CC(C)CCC(c1ccc(Cl)cc1)C1CCCCN1 (stereo in doubt; form 1) | 0.0036 | 5 | 0.014 | 7.3 | 0.83 | 0.21 | –
4 | CC(c1ccc(Cl)cc1)C1CCCCN1 (stereo in doubt; form 1) | 0.18 | 4.9 | 0.022 | 1.9 | 0.36 | 0.035 | –
5 | CC(=O)C(c1ccccc1)C1CCCCN1 (stereo not given) | 0.37 | 7.8 | 0.19 | > 9.7 | 2.7 | 0.22 | –
6 | COc1cccc(C(CC(C)C)C2CCCCN2)c1 (stereo in doubt; form 2) | 0.95 | 3.8 | 0.14 | 2.6 | 12 | 1.4 | –
7 | CC(C)(C)CC(c1ccc(Cl)cc1)C1CCCCN1 (stereo not given) | – | – | – | > 8.3 | > 5.5 | – | –
8 | CCCCC(c1ccc(Cl)c(Cl)c1)C1CCCCN1 (stereo in doubt; form 1) | 0.0023 | 1.3 | 0.0057 | 1.4 | 0.012 | 0.027 | –
9 | Clc1ccc(C(CCc2ccccc2)C2CCCCN2)cc1 (stereo not given) | – | 1.8 | – | 0.21 | – | – | –
10 | CCCCCC(c1ccc(Cl)cc1)C1CCCCN1 (stereo in doubt; form 1) | 0.023 | 2.2 | 0.045 | 1.5 | 0.16 | 0.049 | –
11 | CC(C)CC(c1cccc(Cl)c1)C1CCCCN1 (stereo in doubt; form 2) | 0.14 | – | 0.088 | 0.87 | 0.34 | 0.073 | –
12 | CC(C)CC(c1cccc(Cl)c1)C1CCCCN1 (stereo in doubt; form 1) | 0.0037 | – | 0.0028 | 2.1 | 0.023 | 0.014 | –
13 | CC(C)CC(c1ccc(Cl)c(Cl)c1)C1CCCCN1C (stereo not given) | – | – | – | – | – | 0.028 | –
14 | CC(C)CCC(c1ccc(Cl)cc1)C1CCCCN1 (stereo in doubt; form 2) | 0.51 | 6.7 | 0.68 | > 8.3 | 12 | 3 | –
15 | CCCCC(c1ccc(Cl)c(Cl)c1)C1CCCCN1 (stereo in doubt; form 2) | 0.029 | 1.1 | 0.067 | 0.55 | 0.031 | 0.063 | –
16 | COc1ccc(C(CC(C)C)C2CCCCN2)cc1 (stereo in doubt; form 2) | 0.77 | 0.95 | 0.4 | 1.2 | 16 | 1.6 | –
17 | Clc1ccc(C(Cc2ccccc2)C2CCCCN2)cc1 (stereo not given) | – | – | – | – | – | > 8.8 | –
18 | CC(C)C(c1ccc(Cl)cc1)C1CCCCN1 (stereo not given) | – | > 10000 | – | – | > 10000 | – | –

Row | SMILES | Ki [1] [µM] | Ki [2] [µM] | IC50 [3] [µM] | IC50 [4] [µM] | Ki [5] [µM] | IC50 [6] [µM] | Activity (Mus musculus)
19 | CCCC(c1ccc(Cl)cc1)C1CCCCN1 (stereo not given) | 0.011 | 2.7 | 0.0074 | 2.9 | 0.2 | 0.05 | –
20 | CCCCCC(c1ccc(Cl)cc1)C1CCCCN1 (stereo in doubt; form 2) | 0.87 | 3.6 | 0.65 | 1.7 | 1.5 | 0.86 | –
21 | Clc1ccc(C(CCCc2ccccc2)C2CCCCN2)cc1 (stereo in doubt; form 2) | 2.9 | 1.5 | 1.4 | 1.2 | 1.5 | 1.7 | –
22 | COC(=O)C(c1ccccc1)C1CCCCN1 (stereo not given) [METHYLPHENIDATE] | – | – | – | 5.1 | 0.66 | 0.061 | –
23 | CCC(c1ccc(Cl)cc1)C1CCCCN1 (stereo not given) | 1.8 | 4.2 | 2.8 | 4.1 | > 9.2 | 1.3 | –
24 | CC(C)CC(c1ccc(Cl)c(Cl)c1)C1CCCCN1 (stereo in doubt; form 1) | 0.001 | 1.6 | 0.0055 | 1.1 | 0.025 | 0.009 | –
25 | CCC(CC)C(c1ccc(Cl)cc1)C1CCCCN1 (stereo in doubt; form 2) | > 5.7 | 4.8 | 1.2 | > 9.6 | 4.3 | 3.8 | –
26 | Clc1ccc(C(CCCc2ccccc2)C2CCCCN2)cc1 (stereo in doubt; form 1) | 0.44 | 0.7 | 0.29 | 1.6 | 0.49 | 0.6 | –
27 | CCCC(c1ccc(Cl)c(Cl)c1)C1CCCCN1 (stereo in doubt; form 2) | 0.043 | 0.45 | 0.088 | 0.18 | 0.03 | 0.047 | –
28 | CC(C)CC(c1ccc(C(C)C)cc1)C1CCCCN1 (stereo not given) | > 6.5 | – | > 9.1 | – | – | > 8.7 | –
29 | CC(c1ccc(Cl)cc1)C1CCCCN1 (stereo in doubt; form 2) | > 3.9 | > 9.1 | 1.5 | 4.7 | > 6.3 | 3.2 | –
30 | CC(C)CC(c1ccc(Cl)cc1)C1CCCCN1 (stereo in doubt; form 2) | 0.17 | – | 0.38 | – | 4.5 | 0.75 | –
31 | CC(C)CC(c1ccc(Cl)c(Cl)c1)C1CCCCN1 (stereo in doubt; form 2) | 0.031 | 0.45 | 0.013 | 0.29 | 0.12 | 0.019 | –
32 | CCC(CC)C(c1ccc(Cl)cc1)C1CCCCN1 (stereo in doubt; form 1) | 0.4 | 3.9 | 0.24 | > 9.4 | 0.97 | 0.33 | –
33 | COc1ccc(C(CC(C)C)C2CCCCN2)cc1 (stereo in doubt; form 1) | 0.052 | 2.8 | 0.025 | 3.5 | 3.1 | 0.41 | –
34 | CC(C)CC(c1ccc(Cl)cc1)C1CCCCN1 (stereo in doubt; form 1) | – | – | – | – | – | – | Active
35 | COC(=O)C(c1ccc(Cl)cc1)C1CCCCN1 (stereo in doubt; form 2) | – | – | – | > 10000 | > 6.1 | – | –
36 | COC(=O)C(c1ccc(Cl)cc1)C1CCCCN1 (stereo in doubt; form 1) | – | – | – | > 9.8 | – | – | –
